Results reported in ChEMBL document CHEMBL5329163, “N-Acylsulfonamide: a valuable moiety to design new sulfa drug analogues” (RSC Med Chem, 2023).
Converted amounts (≈) assume the structure as drawn. The source made the active and inactive calls. No cut-off for these calls is given here.

Key:
[1] = test system: Escherichia coli; assay: Antibacterial activity against Escherichia coli ATCC 8739 assessed as inhibition of bacterial growth at 1 to 256 ug/ml incubated for 24 hrs by resazurin dye based broth microdilution method; assay type: functional, organism-based; settings: dose 1-256 µg/ml
How it was run: (§1)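 CLSI broth microdilution in cation-adjusted Mueller Hinton broth, pH 7.4 (±0.2). Compounds dissolved in DMSO at 25.6 mg mL⁻¹ (stock), diluted to 1–256 µg mL⁻¹. Inoculum 5 × 10⁵ CFU mL⁻¹ final; 24 h at 37 °C, static. Resazurin 0.015% then added, 2–4 h more; wells staying blue read as above MIC. Sulfacetamide reference.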

[2] = test system: Staphylococcus aureus; assay: Antibacterial activity against Staphylococcus aureus CIP 107093 assessed as inhibition of bacterial growth at 1 to 256 ug/ml incubated for 24 hrs by resazurin dye based broth microdilution method; assay type: functional, organism-based; settings: dose 1-256 µg/ml; how it was run: as §1
[3] = test system: Pseudomonas aeruginosa; assay: Antibacterial activity against Pseudomonas aeruginosa ATCC 27853 assessed as inhibition of bacterial growth at 1 to 256 ug/ml incubated for 24 hrs by resazurin dye based broth microdilution method; assay type: functional, organism-based; settings: dose 1-256 µg/ml; how it was run: as §1
[4] = test system: Bacillus subtilis; assay: Antibacterial activity against Bacillus subtilis ATCC 6051 assessed as inhibition of bacterial growth at 1 to 256 ug/ml incubated for 24 hrs by resazurin dye based broth microdilution method; assay type: functional, organism-based; settings: dose 1-256 µg/ml; how it was run: as §1
[5] = test system: Staphylococcus aureus; assay: Antibacterial activity against Staphylococcus aureus CIP 107093 assessed as inhibition of bacterial growth incubated for 24 hrs by resazurin dye based broth microdilution method; assay type: functional; how it was run: as §1
[6] = test system: Bacillus subtilis; assay: Antibacterial activity against Bacillus subtilis ATCC 6051 assessed as inhibition of bacterial growth incubated for 24 hrs by resazurin dye based broth microdilution method; assay type: functional; how it was run: as §1
[7] = test system: Escherichia coli; assay: Antibacterial activity against Escherichia coli ATCC 8739 assessed as inhibition of bacterial growth incubated for 24 hrs by resazurin dye based broth microdilution method; assay type: functional; how it was run: as §1
[8] = test system: Pseudomonas aeruginosa; assay: Antibacterial activity against Pseudomonas aeruginosa ATCC 27853 assessed as inhibition of bacterial growth incubated for 24 hrs by resazurin dye based broth microdilution method; assay type: functional; how it was run: as §1
[9] = test system: HaCaT; assay: Cytotoxicity against human HaCaT cells incubated for 24 hrs by CyQuant LDH assay; assay type: toxicity, cell-based
How it was run: (§2)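 HaCaT (10% FCS) or Caco-2 (20% FCS) grown in DMEM with 1% penicillin–streptomycin, 37 °C, 5% CO₂. Seeded in 24-well plates, grown 72 h, rinsed with PBS, then exposed 24 h to compounds at MIC and ½ MIC in fresh DMEM. LDH release measured. Untreated and damaged-cell controls; two independent assays, at least 2 replicates, mean ± SEM.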

[10] = test system: Caco-2; assay: Cytotoxicity against human Caco-2 cells incubated for 24 hrs by CyQuant LDH assay; assay type: toxicity, cell-based; settings: caco-2, 24 h; how it was run: as §2
[11] = test system: Escherichia coli; assay: Antibiofilm activity against Escherichia coli ATCC 8739 assessed as inhibition of biofilm formation at 0.5 times of MIC by crystal violet staining based analysis relative to control; assay type: functional
How it was run: (§3)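 Overnight cultures inoculated into fresh LB with compound at ½ MIC and grown 24 h at 37 °C, static. Growth read at 580 nm. Medium discarded, wells rinsed with distilled water, stained with 0.1% crystal violet, dye solubilized in 30% acetic acid, OD 595 nm; uninoculated-control staining subtracted. At least three independent replicates, mean ± SEM; one-way ANOVA with Dunnett test.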

[12] = test system: Pseudomonas aeruginosa; assay: Antibiofilm activity against Pseudomonas aeruginosa ATCC 27853 assessed as inhibition of biofilm formation at 0.5 times of MIC by crystal violet staining based analysis relative to control; assay type: functional; how it was run: as §3

Row | MIC [5] [µg/mL] | MIC [6] [µg/mL] | MIC [7] [µg/mL] | MIC [8] [µg/mL] | SMILES | Activity [1] | Activity [2] | Activity [3] | Activity [4] | further results
1 |  |  |  |  | COc1ccccc1C(=O)NS(=O)(=O)c1ccc(NC(C)=O)cc1 | inactive | inactive | inactive | inactive | 
2 | > 256 | > 256 | > 256 | > 256 | COc1cc(C(=O)NS(=O)(=O)c2ccc(N)cc2)ccc1[N+](=O)[O-] |  |  |  |  | 
3 |  |  |  |  | CC(=O)Nc1ccc(S(=O)(=O)NC(=O)c2ccc(Cl)cc2Cl)cc1 | inactive | inactive | inactive | inactive | 
4 | > 256 | 256 (≈ 797 µM) | > 256 | > 256 | Nc1ccc(S(=O)(=O)NC(=O)c2ccc([N+](=O)[O-])cc2)cc1 |  |  |  |  | 
5 |  |  |  |  | CC(=O)Nc1ccc(S(=O)(=O)NC(C)=O)cc1 | inactive | inactive | inactive | inactive | 
6 | 256 (≈ 1190 µM) | 128 (≈ 597 µM) | 32 (≈ 149 µM) | > 256 | CC(=O)NS(=O)(=O)c1ccc(N)cc1 [SULFACETAMIDE] |  |  |  |  | Activity [9]: Non-Toxic; Activity [10]: Non-Toxic
7 | > 256 | > 256 | > 256 | > 256 | Nc1ccc(S(=O)(=O)NC(=O)c2cc(F)c(F)c(F)c2)cc1 |  |  |  |  | 
8 |  |  |  |  | CC(=O)Nc1ccc(S(=O)(=O)NC(=O)c2cc(F)c(F)c(F)c2)cc1 | inactive | inactive | inactive | inactive | 
9 |  |  |  |  | CC(=O)Nc1ccc(S(=O)(=O)NC(=O)c2ccccc2)cc1 | inactive | inactive | inactive | inactive | 
10 |  |  |  |  | COc1cc(C(=O)NS(=O)(=O)c2ccc(NC(C)=O)cc2)ccc1[N+](=O)[O-] | inactive | inactive | inactive | inactive | 
11 | > 256 | 128 (≈ 463 µM) | 32 (≈ 116 µM) | > 256 | Nc1ccc(S(=O)(=O)NC(=O)c2ccccc2)cc1 [SULFABENZAMIDE] |  |  |  |  | inhibition (INH) [11]: 30%; Activity [9]: Non-Toxic; Activity [10]: Non-Toxic; inhibition (INH) [12]: 14%
12 | > 256 | 256 (≈ 836 µM) | 32 (≈ 104 µM) | > 256 | COc1cccc(C(=O)NS(=O)(=O)c2ccc(N)cc2)c1 |  |  |  |  | inhibition (INH) [11]: 42%; Activity [9]: Non-Toxic; Activity [10]: Non-Toxic; inhibition (INH) [12]: 23%
13 | > 256 | > 256 | > 256 | > 256 | Nc1ccc(S(=O)(=O)NC(=O)c2ccc(C(F)(F)F)cc2)cc1 |  |  |  |  | 
14 |  |  |  |  | COc1cccc(C(=O)NS(=O)(=O)c2ccc(NC(C)=O)cc2)c1 | inactive | inactive | inactive | inactive | 
15 | > 256 | > 256 | > 256 | > 256 | Nc1ccc(S(=O)(=O)NC(=O)c2ccc(Cl)cc2Cl)cc1 |  |  |  |  | 
16 |  |  |  |  | CC(=O)Nc1ccc(S(=O)(=O)NC(=O)c2ccc([N+](=O)[O-])cc2)cc1 | inactive | inactive | inactive | inactive | 
17 |  |  |  |  | CC(=O)Nc1ccc(S(=O)(=O)NC(=O)c2ccc(C(F)(F)F)cc2)cc1 | inactive | inactive | inactive | inactive | 
18 | 256 (≈ 836 µM) | 64 (≈ 209 µM) | 256 (≈ 836 µM) | > 256 | COc1ccccc1C(=O)NS(=O)(=O)c1ccc(N)cc1 |  |  |  |  | Activity [11]: Active; Activity [9]: Non-Toxic; Activity [10]: Non-Toxic; Activity [12]: Active
